Experimental findings from ChEMBL document CHEMBL1122579, “Synthesis and biological activity of nucleosides and nucleotides related to the antitumor agent 2-beta-D-ribofuranosylthiazole-4-carboxamide” (J Med Chem, 1984) are described below.

Assay [1] concerns Mus musculus. Nature of the assay: Mice were inoculated intraperitoneally with L1210 leukemia cells and the change in body weight of the mice with the compound was evaluated at a dose of 100 mg/kg. Particulars: route intraperitoneal. Type of assay: functional. The method in brief: (§1)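 Mice received intraperitoneally implanted L1210 leukemia, with groups of six treated mice and 36 untreated controls. Compound was given intraperitoneally on days 1-5. Body weight change was the average weight on day 5 minus the average on day 1, in grams. Median life span and % ILS were recorded against the untreated controls.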

The test system of assay [2] is Mus musculus. Nature of the assay: Mice were inoculated intraperitoneally with L1210 leukemia cells and the change in body weight of the mice with the compound was evaluated at a dose of 200 mg/kg. Type of assay: functional. The note with it: route intraperitoneal. The method in brief: as §1
Assay [3] deals with Mus musculus. The assay can be described thus: Mice were inoculated intraperitoneally with L1210 leukemia cells and the change in body weight of the mice with the compound was evaluated at a dose of 50 mg/kg. Type of assay: functional. Particulars: route intraperitoneal. The method in brief: as §1
The test system of assay [4] is Mus musculus. The assay can be described thus: Mice were inoculated intraperitoneally with L1210 leukemia cells and the percentage ILS of the mice with the compound was evaluated at a dose of 100 mg/kg. Type of assay: functional. Particulars: L1210, ip, route intraperitoneal. In short, it runs like this:
(§2)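 Mice implanted ip with L1210 leukemia, in groups of six, with 36 untreated controls. Drug given ip on days 1-5 at 50-800 mg/kg. Endpoint was median life span in days, with percent increase in life span (ILS) relative to untreated controls. Body weight change was taken as day 5 minus day 1 average weight.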

In assay [5] the test system is Mus musculus. Nature of the assay: Mice were inoculated intraperitoneally with L1210 leukemia cells and the percentage ILS of the mice with the compound was evaluated at a dose of 200 mg/kg. In kind it is functional. The note with it: L1210, ip, route intraperitoneal. In short, it runs like this: as §2
For assay [6], the system named is Mus musculus. Nature of the assay: Mice were inoculated intraperitoneally with L1210 leukemia cells and the percentage ILS of the mice with the compound was evaluated at a dose of 400 mg/kg. Type of assay: functional. Particulars: L1210, ip, route intraperitoneal. In short, it runs like this:
as §2

In assay [7] the test system is Mus musculus. Nature of the assay: Mice were inoculated intraperitoneally with L1210 leukemia cells and the percentage ILS of the mice with the compound was evaluated at a dose of 50 mg/kg. In kind it is functional. Particulars: L1210, ip, route intraperitoneal. In short, it runs like this:
as §2

The test system of assay [8] is Mus musculus. The assay can be described thus: Mice were inoculated intraperitoneally with L1210 leukemia cells and the median life span of the mice with the compound was evaluated at a dose of 200 mg/kg. In kind it is functional. Particulars: route intraperitoneal. The method in brief:
as §2

Assay [9] deals with Mus musculus. Nature of the assay: Mice were inoculated intraperitoneally with L1210 leukemia cells and the median life span of the mice with the compound was evaluated at a dose of 400 mg/kg. In kind it is functional. Particulars: route intraperitoneal. The method in brief: as §2
The subject of assay [10] is Mus musculus. Nature of the assay: Mice were inoculated intraperitoneally with L1210 leukemia cells and the median life span of the mice with the compound was evaluated at a dose of 50 mg/kg. Type of assay: functional. The note with it: route intraperitoneal. The method in brief: as §2
Assay [11] has as its system Mus musculus. The assay can be described thus: Mice were inoculated intraperitoneally with L1210 leukemia cells and the median life span of the mice with the compound was evaluated at a dose of 100 mg/kg. Type of assay: functional. Particulars: route intraperitoneal. The method in brief:
as §2

The test system of assay [12] is Mus musculus. Nature of the assay: Mice were inoculated intraperitoneally with L1210 leukemia cells and the change in body weight of the mice with the compound was evaluated at a dose of 400 mg/kg. Type of assay: functional. Particulars: route intraperitoneal. The method in brief:
as §1

In another assay the test system is T-cells (human). The assay can be described thus: Compound was evaluated for the cytotoxicity to T cells in the presence of 2'-deoxyguanosine and expressed as ED50.
Assay [13] concerns the target purine nucleoside phosphorylase (human) (UniProt P00491). The assay can be described thus: Compound was evaluated for the concentration which […] inosine phosphorolysis by human lymphoblast purine nucleoside phosphorylase and expressed as IC50.
The subject of assay [14] is Mus musculus. The assay can be described thus: Mice were inoculated intraperitoneally with L1210 leukemia cells and the change in body weight of the mice with the compound was evaluated at a dose of 800 mg/kg. In kind it is functional. Particulars: route intraperitoneal. In short, it runs like this:
as §1

Assay [15] is filed under the species Mus musculus. The assay can be described thus: Compound was evaluated for the cytotoxicity to L1210 leukemia cells in culture at ~1.6-fold higher concentrations and expressed as ID50. Particulars: read-out: ID50 (the source's name). Type of assay: functional.
Assay [16] has as its system Mus musculus. The assay can be described thus: Mice were inoculated intraperitoneally with L1210 leukemia cells and the percentage ILS of the mice with the compound was evaluated at a dose of 800 mg/kg. In kind it is functional. Particulars: L1210, ip, route intraperitoneal. The method in brief:
as §2

In assay [17] the test system is Mus musculus. The assay can be described thus: Mice were inoculated intraperitoneally with L1210 leukemia cells and the median life span of the mice with the compound was evaluated at a dose of 800 mg/kg. In kind it is functional. The note with it: route intraperitoneal. In short, it runs like this: as §2
Assay [18] has as its system Mus musculus. Nature of the assay: Mice were inoculated intraperitoneally with L1210 leukemia cells and the change in body weight of the mice with the compound was evaluated at a dose of 25 mg/kg. In kind it is functional. The note with it: route intraperitoneal.
Assay [19] concerns Mus musculus. The assay can be described thus: Mice were inoculated intraperitoneally with L1210 leukemia cells and the percentage ILS of the mice with the compound was evaluated at a dose of 25 mg/kg. Type of assay: functional. Particulars: L1210, ip, route intraperitoneal.
For assay [20], the system named is Mus musculus. The assay can be described thus: Mice were inoculated intraperitoneally with L1210 leukemia cells and the median life span of the mice with the compound was evaluated at a dose of 25 mg/kg. Type of assay: functional. Particulars: route intraperitoneal.

For orientation: ILS means how much longer treated animals lived than controls. Read a low ILS as little gain in survival. As a reminder, the EC50 is the concentration at which the effect is half-maximal.

On to `NC(=O)c1csc([C@@H]2O[C@@H]3COP(=O)(O)O[C@H]3[C@H]2O)n1`, for which the Body weight change with Mus musculus [1] was -0.6 g; in the assay with Mus musculus [2] it was -1.9 g; with Mus musculus [3] it was -1.1 g; with Mus musculus [12], -3.1 g. In addition, the ILS at 100 mg/kg in the assay on Mus musculus [4] turned out to be 23%. This compound also showed an ILS at 200 mg/kg with Mus musculus [5] of 52%. The ILS at 400 mg/kg in the assay on Mus musculus [6] amounted to 55%. Moreover, the ILS at 50 mg/kg in the assay on Mus musculus [7] is 14%. Moreover, the Median life span with Mus musculus [8] came to 17.7 days; in the assay on Mus musculus [9] it was 18 days; in the assay on Mus musculus [10], 13.3 days; in the assay on Mus musculus [11], 14.3 days.
As to `N=C(N)c1csc([C@@H]2O[C@H](CO)[C@@H](O)[C@H]2O)n1`, the EC50 in the assay with T-cells (human) amounted to 77 µM. Further, the IC50 in assay [13] came out at 300 µM.
Take `NC(=O)c1csc([C@@H]2O[C@H](COP(=O)(O)O)[C@@H](O)[C@H]2O)n1`: the Body weight change in the assay on Mus musculus [1] is -1 g; in the assay with Mus musculus [2] it was -1.4 g; with Mus musculus [3], -0.6 g; in the assay on Mus musculus [14] it was -3.6 g; in the assay with Mus musculus [12] it was -2 g. For the same compound, in the assay filed under Mus musculus [15], the IC50 is 3200 nM. In the assay on Mus musculus [4], this compound showed an increase in life span (ILS) at 100 mg/kg of 86%. Moreover, the increase in lifespan (ILS) at 200 mg/kg in the assay on Mus musculus [5] amounted to 159%. The ILS at 400 mg/kg in the assay with Mus musculus [6] stood at 83%. In the assay with Mus musculus [7], this compound yielded an ILS at 50 mg/kg of 36%. In the assay on Mus musculus [16], this compound had an ILS at 800 mg/kg of 96%. For the same compound, the Median life span in the assay with Mus musculus [8] is 21.5 days; in the assay with Mus musculus [9], 15.2 days; with Mus musculus [10], 11.3 days; in the assay on Mus musculus [17], 16.3 days; in the assay with Mus musculus [11], 15.5 days.
For `NC(=O)c1csc([C@@H]2O[C@H](CO)[C@@H](O)[C@H]2O)n1` [TIAZOFURIN], the Body weight change is reported as -2.5 g in the assay with Mus musculus [1]; -2.9 g in the assay with Mus musculus [2]; -2.6 g with Mus musculus [18]; -2.1 g with Mus musculus [3]; -4.4 g in the assay on Mus musculus [14]; -3.9 g in the assay with Mus musculus [12]. The IC50 in the assay filed under Mus musculus [15] was 1900 nM. Also, the ILS at 100 mg/kg with Mus musculus [4] is 82%. The increase in life span (ILS) at 200 mg/kg with Mus musculus [5] came to 103%. The same compound came in with an increase in life span (ILS) at 25 mg/kg in the assay on Mus musculus [19] of 58%. The compound further displayed an ILS at 400 mg/kg in the assay with Mus musculus [6] of 100%. In the assay on Mus musculus [7], the increase in life span (ILS) at 50 mg/kg turned out to be 66%. This compound also yielded an increase in life span (ILS) at 800 mg/kg with Mus musculus [16] of 85%. The Median life span came to 16.5 days in the assay with Mus musculus [8]; 12.8 days in the assay with Mus musculus [20]; 16.2 days in the assay on Mus musculus [9]; 13.5 days in the assay on Mus musculus [10]; 15 days in the assay with Mus musculus [17]; 14.8 days with Mus musculus [11].
